The source made the active and inactive calls. The rule behind the calls is not given here.
Experiments:
[1] = Ratio of compound selectivity index to glucantime selectivity index for amastigote form of Leishmania braziliensis MHOM/BR/1975/M2904 infected in J774.2 cells over mouse J774.2 cells
Summary of the method: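 J774.2 macrophages in MEM + 2 mM glutamine + 20% inactivated FCS were infected with stationary-phase promastigotes (10:1) for 24 h at 37 °C, 5% CO2. After washing, compounds were added at […] for 72 h. Amastigote reduction was scored in methanol-fixed, Giemsa-stained preparations; IC50 by regression; triplicates. SI = J774.2 IC50 (72 h flow cytometry)/amastigote IC50; ratio is versus Glucantime SI.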

Leishmania braziliensis [2] = test: Antileishmanial activity against promastigote form of Leishmania braziliensis MHOM/BR/1975/M2904 after 72 hrs by haemocytometric analysis; format: functional; details: MHOM/BR/75/M2904, 72 h
Summary of the method: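 Promastigotes grown at 28 °C in MTL medium with 10% inactivated FCS. Compounds in DMSO (0.1%), diluted in culture medium to 100, 50, 25, 10 and 1. Cells counted at 72 h in a Neubauer haemocytometric chamber. IC50 (50% inhibition) by linear regression of Kc values.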

J774.2 = test: Cytotoxicity against mouse J774.2 cells after 72 hrs by PI-staining based flow cytometric analysis; format: cell-based; details: J774.2, 72 h
Summary of the method: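 J774.2 macrophages (ECACC 91051511, female BALB/c mouse tumour) treated 72 h with 100, 50, 25, 10 and 1 of compound. Propidium iodide then fluorescein diacetate each added for 10 min at 28 °C in the dark. Cells pelleted at 400g, washed in PBS and analysed by flow cytometry. Viability % vs control; IC50 by linear regression of Kc values.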

Leishmania infantum [3] = test: Antileishmanial activity against promastigote form of Leishmania infantum MCAN/ES/2001/UCM-10 assessed as high electro density at IC25 concentration after 96 hrs by […] electron microscopic analysis; format: functional, organism-based
Summary of the method: (§1)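 Promastigotes at 5 × 10^5 cells/mL in MTL medium with compound at IC25 for 96 h. Ultrastructure examined by transmission electron microscopy against untreated control parasites.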

Leishmania infantum [4] = test: Antileishmanial activity against promastigote form of Leishmania infantum MCAN/ES/2001/UCM-10 assessed as vacuoles in cytoplasm at IC25 concentration after 96 hrs by […] electron microscopic analysis relative to control; format: functional, organism-based; summary of the method: as §1
Leishmania infantum [5] = test: Antileishmanial activity against promastigote form of Leishmania infantum MCAN/ES/2001/UCM-10 assessed as swollen mitochondria at IC25 concentration after 96 hrs by […] electron microscopic analysis relative to control; format: functional, organism-based; summary of the method: as §1
Leishmania infantum [6] = test: Antileishmanial activity against promastigote form of Leishmania infantum MCAN/ES/2001/UCM-10 assessed as corrugated cytoplasmic membrane at IC25 concentration after 96 hrs by […] electron microscopic analysis; format: functional, organism-based; summary of the method: as §1
Leishmania braziliensis [7] = test: Antileishmanial activity against promastigote form of Leishmania braziliensis MHOM/BR/1975/M2904 assessed as structural alterations at IC25 concentration after 96 hrs by MET microscopic analysis; format: functional; details: MHOM/BR/75/M2904; summary of the method: as §1
Leishmania infantum [8] = test: Antileishmanial activity against promastigote form of Leishmania infantum MCAN/ES/2001/UCM-10 assessed as death-like aspect vesicles at IC25 concentration after 96 hrs by […] electron microscopic analysis relative to control; format: functional, organism-based; summary of the method: as §1
Leishmania infantum [9] = test: Antileishmanial activity against promastigote form of Leishmania infantum MCAN/ES/2001/UCM-10 assessed as size reduction at IC25 concentration after 96 hrs by […] electron microscopic analysis; format: functional, organism-based; summary of the method: as §1
Leishmania infantum [10] = test: Antileishmanial activity against promastigote form of Leishmania infantum MCAN/ES/2001/UCM-10 assessed as swollen kinetoplast at IC25 concentration after 96 hrs by […] electron microscopic analysis relative to control; format: functional, organism-based; summary of the method: as §1
Leishmania braziliensis [11] = test: Antileishmanial activity against promastigote form of Leishmania braziliensis MHOM/BR/1975/M2904 assessed as disorganized flagellar pocket at IC25 concentration after 96 hrs by MET microscopic analysis; format: functional; details: MHOM/BR/75/M2904; summary of the method: as §1
Leishmania infantum [12] = test: Antileishmanial activity against promastigote form of Leishmania infantum MCAN/ES/2001/UCM-10 assessed as mortality at IC25 concentration after 96 hrs by […] electron microscopic analysis; format: functional, organism-based; summary of the method: as §1
Leishmania braziliensis [13] = test: Antileishmanial activity against promastigote form of Leishmania braziliensis MHOM/BR/1975/M2904 assessed as small vacuoles at IC25 concentration after 96 hrs by MET microscopic analysis; format: functional; details: MHOM/BR/75/M2904; summary of the method: as §1
Leishmania braziliensis [14] = test: Antileishmanial activity against promastigote form of Leishmania braziliensis MHOM/BR/1975/M2904 assessed as swollen parasites at IC25 concentration after 96 hrs by MET microscopic analysis; format: functional; details: MHOM/BR/75/M2904; summary of the method: as §1
Leishmania braziliensis [15] = test: Antileishmanial activity against promastigote form of Leishmania braziliensis MHOM/BR/1975/M2904 assessed as disorganized flagellum at IC25 concentration after 96 hrs by MET microscopic analysis; format: functional; details: MHOM/BR/75/M2904; summary of the method: as §1
Leishmania braziliensis [16] = test: Antileishmanial activity against promastigote form of Leishmania braziliensis MHOM/BR/1975/M2904 assessed as structural disruptions at IC25 concentration after 96 hrs by MET microscopic analysis; format: functional; details: MHOM/BR/75/M2904; summary of the method: as §1
Leishmania braziliensis [17] = test: Antileishmanial activity against promastigote form of Leishmania braziliensis MHOM/BR/1975/M2904 assessed as nuclear alterations at IC25 concentration after 96 hrs by MET microscopic analysis; format: functional; details: MHOM/BR/75/M2904; summary of the method: as §1
Leishmania braziliensis [18] = test: Antileishmanial activity against promastigote form of Leishmania braziliensis MHOM/BR/1975/M2904 assessed as empty vacuoles at IC25 concentration after 96 hrs by MET microscopic analysis; format: functional; details: MHOM/BR/75/M2904; summary of the method: as §1
Leishmania braziliensis [19] = test: Antileishmanial activity against promastigote form of Leishmania braziliensis MHOM/BR/1975/M2904 assessed as lipid natured cytoplasm at IC25 concentration after 96 hrs by MET microscopic analysis; format: functional; details: MHOM/BR/75/M2904; summary of the method: as §1
Leishmania infantum [20] = test: Inhibition of promastigote form Leishmania infantum MCAN/ES/2001/UCM-10 Fe-SOD at 5 uM by NBT reduction assay relative to control
Summary of the method: (§2)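 Promastigotes sonicated in sucrose/Tris-HCl/EDTA buffer, pH 7.8, and centrifuged. Protein precipitating at 35–85% ammonium sulphate desalted into 20 mM potassium phosphate with 1 mM EDTA, pH 7.8. Protein measured by Bradford. Fe-SOD activity read spectrophotometrically as inhibition of NBT reduction by superoxide, with compounds at 0.1–50. IC50 by linear regression of Kc values; three determinations; Newman-Keuls test vs control homogenate.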

Leishmania infantum [21] = test: Antileishmanial activity against promastigote form of Leishmania infantum MCAN/ES/2001/UCM-10 assessed as cytoplasmic membrane disruption at IC25 concentration after 96 hrs by […] electron microscopic analysis relative to control; format: functional, organism-based; summary of the method: as §1
[22] = test system: Leishmania braziliensis MHOM/BR/75/M2904; test: Inhibition of promastigote form Leishmania braziliensis MHOM/BR/1975/M2904 Fe-SOD at 12.5 uM by NBT reduction assay relative to control; summary of the method: as §2
Leishmania infantum [23] = test: Antileishmanial activity against promastigote form of Leishmania infantum MCAN/ES/2001/UCM-10 assessed as disorganized cytoplasm at IC25 concentration after 96 hrs by […] electron microscopic analysis relative to control; format: functional, organism-based; summary of the method: as §1

Structure (SMILES) | Ratio [1] | IC50 (Leishmania braziliensis [2]) [µM] | IC50 (J774.2) [µM] | Activity (Leishmania infantum [3]) | Activity (Leishmania infantum [5]) | Activity (Leishmania infantum [6]) | Activity (Leishmania infantum [9]) | Activity (Leishmania infantum [10]) | further results
Cl.c1cc2nc(c1)CNCCN(CCNCc1cccc3ccccc13)CCNC2 | 27 | 12.3 | 365 | Active | Active | Active | Active | Active | Activity (Leishmania infantum [4]): Active; Activity (Leishmania braziliensis [7]): inactive; Activity (Leishmania infantum [8]): Active
Br.NCCN1CCNCc2cccc(n2)CNCC1 | 29 | 11.8 | 232 | – | – | – | – | – | –
Cl.c1ccc(CNCCN2CCNCc3cccc(n3)CNCC2)nc1 | 30 | 11.3 | 254 | – | – | – | – | – | Activity (Leishmania braziliensis [11]): Active; Activity (Leishmania infantum [12]): Active; Activity (Leishmania braziliensis [13]): Active; Activity (Leishmania braziliensis [14]): Active; Activity (Leishmania braziliensis [15]): Active; Activity (Leishmania braziliensis [16]): Active; Activity (Leishmania braziliensis [17]): inactive; Activity (Leishmania braziliensis [18]): Active; Activity (Leishmania braziliensis [19]): Active
Cl.c1cncc(CNCCN2CCNCc3cccc(n3)CNCC2)c1 | 57 | 23 | 468 | Active | Active | Active | Active | Active | inhibition (Leishmania infantum [20]): 100%; Activity (Leishmania infantum [21]): Active; inhibition [22]: 100%; Activity (Leishmania infantum [23]): Active

Reference: ChEMBL document CHEMBL2331406, “In vitro activity of scorpiand-like azamacrocycle derivatives in promastigotes and intracellular amastigotes of Leishmania infantum and Leishmania braziliensis” (Eur J Med Chem, 2013)
